Screening data: PubChem BioAssay, several laboratories
procasp3 activ = activators of human procaspase-3; P42574; hit rate 0.11% among 330,000; activation, % at 8.5 µM; recombinant procaspase-3 D3A, Ac-DEVD-pNA absorbance 405 nm; AID 463141;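 active = activation above the mean of all tested compounds plus 3 SD, cut at about 21% in these data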;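 also: 0% = DMSO alone and 100% = DMSO wells spiked with extra 5 µM PC-3 D3A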
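Test system: Procaspase-3 D3A mutant, all three cleavage aspartates alanine | Dosing: Single dose, 8.5 µM nominal compound, 0.8% DMSO | Schedule: 1 h preincubation, 2 h reaction | Technique: 405 nm absorbance of p-nitroaniline, reads at 0 and 120 min | Repeats: One well per compound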
proCasp7 act = counter-screen for procaspase-3 activators: activators of human procaspase-7; P55210; recombinant procaspase-7, Ac-DEVD-pNA absorbance 405 nm; D23A/D198A/D206A triple mutant, cannot self-cleave; scale: DMSO 0, 5 µM enzyme 100; activation, % at 8.5 µM; hit rate 0.093% among 330,000;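 active = percent activation above the screen-wide mean plus 3 SD, cut at about 25% in these data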
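Material: Procaspase-7 triple mutant (PC-7 D3A) | Quantity: 2 µM procaspase-7 mutant as dispensed | Reagent: DEVD-pNA substrate | Times: 1 h preincubation, 2 h reaction | Technique: 405 nm absorbance of p-nitroaniline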
PHOSPHO1 inh = inhibitors of human PHOSPHO1 phosphatase | Q8TCT1 | recombinant PHOSPHO1, absorbance phosphatase assay | inhibition, % at 13.3 µM | hit rate 1.1% among 290,000 | AID 1565; in the data active = inhibition above about 60%
Target sequence (Q8TCT1 whole entry, looked up): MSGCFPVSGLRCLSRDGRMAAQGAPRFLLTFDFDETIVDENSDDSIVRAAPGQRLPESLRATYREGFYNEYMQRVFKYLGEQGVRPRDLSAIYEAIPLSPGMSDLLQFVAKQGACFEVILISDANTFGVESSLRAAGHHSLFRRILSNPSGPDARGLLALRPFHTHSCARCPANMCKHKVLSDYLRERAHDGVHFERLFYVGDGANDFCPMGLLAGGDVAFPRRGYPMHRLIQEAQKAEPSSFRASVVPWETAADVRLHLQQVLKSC
IDE inh = inhibits human insulin-degrading enzyme in HEK cells. P14735. FAbetaB cleavage, fluorescence polarization. inhibition, % at 5.59 µM. hit rate 0.41% among 320,000. AID 434962;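 active = percent inhibition above the average of all tested compounds plus 3 SD, set per screening campaign, cut at about 16% in these data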;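 also: IDE supplied by intact live HEK cells; FP after avidin binding of uncleaved biotin substrate so inhibition keeps polarization high; 0% = DMSO wells and 100% = 60 µM reference IDE inhibitor Ii1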
UBC13 inh = blocks human UBC13 polyubiquitin chain formation. hit rate 0.47% among 330,000. inhibition, % at 20 µM. P61088. TR-FRET; in the data active = inhibition above about 45%, passing the limit was not always enough
Target sequence (P61088 whole entry, looked up): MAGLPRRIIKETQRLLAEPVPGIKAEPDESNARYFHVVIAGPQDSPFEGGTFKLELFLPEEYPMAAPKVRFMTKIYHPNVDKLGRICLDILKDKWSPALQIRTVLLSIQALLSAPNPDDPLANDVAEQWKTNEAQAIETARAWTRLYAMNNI
IDE cell activ = boosts human insulin-degrading enzyme activity in HEK cells. P14735. FAbeta-B cleavage, fluorescence polarization; 0% vehicle, 100% cell-free pure enzyme wells. activation, % at 5.96 µM. hit rate 0.073% among 340,000. AID 493087;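 active = activation above the mean of all tested compounds plus 3 SD, set per screening campaign, cut at about 17% in these data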
Casp3 counter = inhibits human caspase-3 in UBC13 counter-screen; shares compounds with UBC13 inh; Recombinant caspase-3, Caspase-Glo 3/7 luminescence, 60 min; inhibition, % at 20 µM; hit rate 4% among 1,400;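 active = mean inhibition across replicates above about 26%, limit read from the data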;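 also: plate controls were DMSO with caspase-3 for no effect and DMSO wells lacking enzyme for full effect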
UBC13 conf = confirmation of human UBC13 polyubiquitin inhibitors. shares compounds with UBC13 inh. UBC13 polyubiquitination, TR-FRET, biochemical. inhibition, % at 10 µM. hit rate 68% among 1,400; in the data active = inhibition above about 45%
Active calls of the source: *; ? = inconclusive; · = not tested or not shown. Hits are enriched below; roughly 1.9% of the tested compounds scored in any of these assays.

SMILES	procasp3 activ	proCasp7 act	PHOSPHO1 inh	IDE inh	UBC13 inh	IDE cell activ	Casp3 counter	UBC13 conf
CCN(CC)Cc1cc2[nH]c3c4ccc(Cl)cc4ncc3c2cc1OC	·	·	-5	·	67*	-1	2	10
COc1ccc2cc3c(N)c(C(=O)N4CCCC4)sc3nc2c1	-15	-13	-16	-1	7	·	·	·
COc1ccc(CCN2C(=O)c3cccc4cccc(c34)C2=O)cc1OC	8	-5	0	0	8	7	·	·
O=C(c1cc(COc2ccc(F)c(F)c2)on1)N1CCN(C/C=C/c2ccccc2)CC1	·	·	41	·	3	-8	·	·
Cn1c2ccccc2c(=O)c2ccc(NCCc3cccs3)cc21	-13	-18	·	1	45*	1	88*	?
COc1cc(OC)cc(-c2sc3ccc(OC)cc3c2C#CC2(N)CCCCC2)c1	-23	-15	·	-10	84*	5	3	77*
NC1=NC[C@H](Cc2ccc(O)cc2)N1CCc1cccc2ccccc12	2	-1	22	-4	61*	4	-2	50*
COc1cccc(-c2ccc(NC(=O)C3CCCN(Cc4nccn4C)C3)cc2)c1 (stereo unspecified)	-10	4	24	7	2	-8	·	·
CC[C@@H]1[C@H]2CCCC(=O)N3CC[C@@H](C[C@H]1O)[C@@H]23	-3	-4	·	7	7	-4	·	·
COc1ccc(NC(=S)NNC(=O)c2nnn(-c3ccccc3)c2C)cc1	-10	-20	-10	3	59*	-2	-2	82*
CCc1ccc(OC)c(S(=O)(=O)Nc2ccc(Cc3ccncc3)cc2)c1	5	-12	10	-1	6	-2	·	·
Cc1nnc(SCC(=O)NCc2ccc3c(c2)OCO3)n1C	9	-5	21	4	2	6	·	·
CN(C)CCCN(C(=O)c1ccc(C(=O)c2ccccc2)cc1)c1nc2cc3c(cc2s1)OCCO3	2	10	-64	-3	92*	-7	5	112*
COc1ccccc1NC(=O)CSc1nc2ccccc2n1C(C)=O	1	2	-7	5	46*	6	-1	28
COC(=O)c1ccc(CSc2nnc(NC(C)C)s2)o1	8	5	32	6	5	0	·	·
COc1ccc(CCNS(=O)(=O)c2ccc3c(c2)CCCC3)cc1OC	0	6	·	8	10	2	·	·
CCN1CCN(S(=O)(=O)c2ccc(Cl)c(C(=O)N(C)Cc3cccs3)c2)CC1	-64	2	·	-3	49*	-1	-3	55*
Cc1cc(C)c2[nH]c(O)c(N=NC(=S)NCC3CCCO3)c2c1 (stereo unspecified)	0	6	-19	0	91*	-2	-6	94*
S=c1[nH]nc(-c2c[nH]c3ccccc23)o1	-2	-2	-14	-4	5	-1	·	·
O=C(CSc1nnc(SCC(=O)c2ccco2)s1)c1ccco1	-3	0	33	-1	-6	-1	·	·
CC[C@@H](C)[C@H](CN[C@H](CNC)C(C)C)NC[C@@H](C)c1ccc(CC(C)C)cc1	-2	4	15	2	89*	7	-2	72*
O=C(Nc1ccc(Cl)cc1)c1csc(Cc2ccccc2)n1	8	7	34	-1	14	5	·	·
CC(=O)c1ccc(-c2ccc(-c3cc(=O)oc4c(C(C)C)ccc(C)c34)cc2)cc1	4	-1	·	·	·	2	·	·
